Results published in ChEMBL document CHEMBL1155292, “Synthesis, analgesic and anti-inflammatory activities evaluation of some bi-, tri- and tetracyclic condensed pyrimidines” (Eur J Med Chem, 2009).

Assays:
Rattus norvegicus [1] = assay: Antiinflammatory activity in albino rat assessed as inhibition of carrageenan-induced paw edema at 0.029 mmol/kg, po after 4 hrs relative to control; format: functional
Method in brief: (§1)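 Adult albino rats of either sex, 120–150 g, six per group. Compounds at 0.029 mmol/kg suspended in saline with a few drops of Tween 80 and given by oral stomach tube. After 1 h, 0.1 ml of freshly prepared 1% carrageenan in saline injected subplantar into the right hind paw. Paw thickness measured at 1–4 h; % edema inhibition versus control; mean ± SEM; ANOVA.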

Rattus norvegicus [2] = assay: Antiinflammatory activity in albino rat assessed as inhibition of carrageenan-induced paw edema at 0.029 mmol/kg, po after 4 hrs relative to indomethacin; format: functional
Method in brief: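 Rat carrageenan paw edema: oral 0.029 mmol/kg in saline/Tween 80, 1 h before subplantar 0.1 ml 1% carrageenan into the right hind paw; six rats per group. Potency is % inhibition of the test compound divided by % inhibition of indomethacin at 4 h.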

Rattus norvegicus [3] = assay: Gastrointestinal toxicity in albino rat assessed as ulcerogenic index at 0.029 mmol/kg, po after 5 hrs; format: organism-based; conditions: in vivo
Method in brief: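 Adult albino rats of either sex (120–150 g), 6 per group, got the test compounds orally by stomach tube as a suspension in saline with a few drops of tween 80. They were the same rats used in the carrageenan paw-edema test. Stomachs were then opened along the great curvature and examined for lesions or bleeding. Ulceration was recorded as the number of rats with ulcers out of 6.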

Rattus norvegicus [4] = assay: Antiinflammatory activity in albino rat assessed as inhibition of carrageenan-induced paw edema at 0.029 mmol/kg, po after 3 hrs relative to control; format: functional; method in brief: as §1
Rattus norvegicus [5] = assay: Antiinflammatory activity in albino rat assessed as inhibition of carrageenan-induced paw edema at 0.029 mmol/kg, po after 2 hrs relative to control; format: functional; method in brief: as §1
Mus musculus [6] = assay: Analgesic activity in albino mouse assessed as decrease in acetic acid-induced writhing at 11.55 mg/kg, po administered 1 hr prior to acetic acid challenge relative to control; format: functional
Method in brief: (§2)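 Albino mice of either sex, 18–22 g, six per group. Test agents suspended in saline with a few drops of Tween 80 and given by oral stomach tube; controls handled identically without drug. After 1 h, 0.3 ml of 1% acetic acid ip. Writhing contractions counted for 30 min, starting 5 min after injection. % protection versus control mean; mean ± SEM; one-way ANOVA with post hoc test.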

Rattus norvegicus [7] = assay: Antiinflammatory activity in albino rat assessed as inhibition of carrageenan-induced paw edema at 0.029 mmol/kg, po after 1 hr relative to control; format: functional; method in brief: as §1
Mus musculus [8] = assay: Analgesic activity in albino mouse assessed as decrease in acetic acid-induced writhing at 12.87 mg/kg, po administered 1 hr prior to acetic acid challenge relative to control; format: functional; method in brief: as §2
Mus musculus [9] = assay: Analgesic activity in albino mouse assessed as decrease in acetic acid-induced writhing at 11.32 mg/kg, po administered 1 hr prior to acetic acid challenge relative to control; format: functional; method in brief: as §2
Mus musculus [10] = assay: Analgesic activity in albino mouse assessed as decrease in acetic acid-induced writhing at 1 mg/kg, po administered 1 hr prior to acetic acid challenge; format: functional; method in brief: as §2
Mus musculus [11] = assay: Analgesic activity in albino mouse assessed as decrease in acetic acid-induced writhing at 11.96 mg/kg, po administered 1 hr prior to acetic acid challenge relative to control; format: functional; method in brief: as §2
Mus musculus [12] = assay: Analgesic activity in po dosed albino mouse assessed as decrease in acetic acid-induced writhing administered 1 hr prior to acetic acid challenge; format: functional, organism-based; method in brief: as §2
Mus musculus [13] = assay: Analgesic activity in albino mouse assessed as decrease in acetic acid-induced writhing at 0.4 mg/kg, po administered 1 hr prior to acetic acid challenge; format: functional; method in brief: as §2
Mus musculus [14] = assay: Analgesic activity in albino mouse assessed as decrease in acetic acid-induced writhing at 4 mg/kg, po administered 1 hr prior to acetic acid challenge; format: functional; method in brief: as §2
Mus musculus [15] = assay: Analgesic activity in albino mouse assessed as decrease in acetic acid-induced writhing at 0.8 mg/kg, po administered 1 hr prior to acetic acid challenge; format: functional; method in brief: as §2
Mus musculus [16] = assay: Analgesic activity in albino mouse assessed as decrease in acetic acid-induced writhing at 2 mg/kg, po administered 1 hr prior to acetic acid challenge; format: functional; method in brief: as §2
Mus musculus [17] = assay: Analgesic activity in albino mouse assessed as decrease in acetic acid-induced writhing at 8 mg/kg, po administered 1 hr prior to acetic acid challenge; format: functional; method in brief: as §2
Mus musculus [18] = assay: Analgesic activity in albino mouse assessed as decrease in acetic acid-induced writhing at 13.81 mg/kg, po administered 1 hr prior to acetic acid challenge relative to control; format: functional; method in brief: as §2
Rattus norvegicus [19] = assay: Antiinflammatory activity in albino rat assessed as inhibition of carrageenan-induced paw edema at 20 mg/kg, po; format: functional
Method in brief: (§3)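 Rat carrageenan paw edema with oral dosing at 10, 15, 20 and 25 mg/kg, suspended in saline with Tween 80, 1 h before subplantar 0.1 ml 1% carrageenan into the right hind paw. % edema inhibition versus control at each dose; IC50 (mg/kg) derived from these four doses.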

Rattus norvegicus [20] = assay: Antiinflammatory activity in albino rat assessed as inhibition of carrageenan-induced paw edema at 25 mg/kg, po; format: functional; method in brief: as §3
Rattus norvegicus [21] = assay: Antiinflammatory activity in albino rat assessed as inhibition of carrageenan-induced paw edema at 15 mg/kg, po; format: functional; method in brief: as §3
Mus musculus [22] = assay: Analgesic activity in albino mouse assessed as decrease in acetic acid-induced writhing at 11.52 mg/kg, po administered 1 hr prior to acetic acid challenge relative to control; format: functional; method in brief: as §2
Rattus norvegicus [23] = assay: Antiinflammatory activity in po dosed albino rat assessed as inhibition of carrageenan-induced paw edema; format: functional, organism-based
Method in brief: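 Adult albino rats of either sex, 120–150 g, groups of 6. Compound suspended in saline with a few drops of tween 80, given by oral stomach tube 1 h before subplantar injection of freshly prepared 1% carrageenan (0.1 ml) in saline into right hind paw. Paw thickness read at 1–4 h; % edema inhibition versus carrageenan control; mean ± SEM, one-way ANOVA with post hoc test.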

Rattus norvegicus [24] = assay: Antiinflammatory activity in albino rat assessed as inhibition of carrageenan-induced paw edema at 10 mg/kg, po; format: functional; method in brief: as §3
Mus musculus [25] = assay: Analgesic activity in albino mouse assessed as decrease in acetic acid-induced writhing at 13.84 mg/kg, po administered 1 hr prior to acetic acid challenge relative to control; format: functional; method in brief: as §2
Mus musculus [26] = assay: Analgesic activity in albino mouse assessed as decrease in acetic acid-induced writhing at 12.04 mg/kg, po administered 1 hr prior to acetic acid challenge relative to control; format: functional; method in brief: as §2

SMILES | inhibition in vivo at 29 µmol/kg (Rattus norvegicus [1]) | relative potency at 29 µmol/kg (Rattus norvegicus [2]) | UI (Rattus norvegicus [3]) | inhibition in vivo at 29 µmol/kg (Rattus norvegicus [4]) | inhibition in vivo at 29 µmol/kg (Rattus norvegicus [5]) | inhibition in vivo at 29 µmol/kg (Rattus norvegicus [7]) | also measured
O=C1N(c2ccccc2)c2nc(-c3ccccc3)n3c(=O)[nH]nc3c2C2CCCN12 (centres undefined) | 15.5% | 0.56 | Non-toxic | 17.3% | 12.4% | 10.1% | inhibition in vivo at 11.55 mg/kg (Mus musculus [6]): 75.9%
CCOC(=O)NNc1nc(-c2ccccc2)nc2c1C1CCCN1C(=O)N2c1ccccc1 (centres undefined) | 16.1% | 0.59 |  | 18% | 17.4% | 19.1% | inhibition in vivo at 12.87 mg/kg (Mus musculus [8]): 91.8%
COc1ccc(C2NC(=O)C3=C(N2)N(c2ccccc2)C(=O)N2CCCC32)cc1 (centres undefined) | 18.6% | 0.68 |  | 13.7% | 6.64% | 6.72% | inhibition in vivo at 11.32 mg/kg (Mus musculus [9]): 84.4%
O=C1CN2C(=NN1)C1=C(N=C2c2ccccc2)N(c2ccccc2)C(=O)N2CCCC12 (centres undefined) | 21.1% | 0.77 | Non-toxic | 15.8% | 7.44% | 2.23% | inhibition in vivo at 1 mg/kg (Mus musculus [10]): 76.6%; inhibition in vivo at 11.96 mg/kg (Mus musculus [11]): 91.8%; IC50 (Mus musculus [12]): 0.446 mg/kg; inhibition in vivo at 0.4 mg/kg (Mus musculus [13]): 43.1%; inhibition in vivo at 4 mg/kg (Mus musculus [14]): 86.1%; inhibition in vivo at 0.8 mg/kg (Mus musculus [15]): 63.3%; inhibition in vivo at 2 mg/kg (Mus musculus [16]): 82.4%; inhibition in vivo at 8 mg/kg (Mus musculus [17]): 88.8%
O=C(NNc1nc(-c2ccccc2)nc2c1C1CCCN1C(=O)N2c1ccccc1)c1ccccc1 (centres undefined) | 25.5% | 0.93 |  | 27.4% | 28.9% | 35.9% | inhibition in vivo at 13.81 mg/kg (Mus musculus [18]): 71.8%
O=C1CN=C2C3=C(N=C(c4ccccc4)N12)N(c1ccccc1)C(=O)N1CCCC31 (centres undefined) | 29.2% | 1.06 | Non-toxic | 27.4% | 22.3% | 14.6% | inhibition in vivo at 20 mg/kg (Rattus norvegicus [19]): 61.3%; inhibition in vivo at 25 mg/kg (Rattus norvegicus [20]): 68.4%; inhibition in vivo at 15 mg/kg (Rattus norvegicus [21]): 40%; inhibition in vivo at 11.52 mg/kg (Mus musculus [22]): 78.5%; IC50 (Rattus norvegicus [23]): 17.62 mg/kg; inhibition in vivo at 10 mg/kg (Rattus norvegicus [24]): 17%
O=C(NNc1nc(-c2ccccc2)nc2c1C1CCCN1C(=O)N2c1ccccc1)c1cccnc1 (centres undefined) | 5.59% | 0.2 |  | 8.63% | 11.6% | 32.6% | inhibition in vivo at 13.84 mg/kg (Mus musculus [25]): 77.9%
O=C1N(c2ccccc2)c2nc(-c3ccccc3)nc(N3CCCC3)c2C2CCCN12 (centres undefined) | 15.5% | 0.56 | Non-toxic | 25.2% | 26.5% | 7.82% | inhibition in vivo at 12.04 mg/kg (Mus musculus [26]): 95%
